# Hits are enriched below; roughly 1.8% of the tested compounds scored in any of these assays.
# CHRM4 agonist: agonists of human muscarinic M4 receptor (CHRM4); CHO-K1 hM4/Gqi5, Fluo-8 calcium fluorescence; vehicle 0%, full acetylcholine response 100%; activation, % at 3 µM; actives 0.14% (n = 360,000); AID 624127;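 active = activation above the run mean over all test wells plus 3 SD, cut at about 32% in these data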;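 also: peak over basal fluorescence ratio per well then scaled between controls; 0% = DMSO wells and 100% = acetylcholine at EC100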
# M5 ag: agonists of human muscarinic M5 receptor (CHRM5); CHO-K1 hM5 cells, Fluo-8 calcium fluorescence; 0% DMSO wells, 100% maximal acetylcholine response; activation, % at 3 µM; actives 0.19% (n = 360,000);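 active = activation above the run's mean over test compounds plus 3 SD, cut at about 23% in these data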;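 also: signal is peak over basal fluorescence ratio across the kinetic read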
# Target sequence (P08912 whole entry, looked up): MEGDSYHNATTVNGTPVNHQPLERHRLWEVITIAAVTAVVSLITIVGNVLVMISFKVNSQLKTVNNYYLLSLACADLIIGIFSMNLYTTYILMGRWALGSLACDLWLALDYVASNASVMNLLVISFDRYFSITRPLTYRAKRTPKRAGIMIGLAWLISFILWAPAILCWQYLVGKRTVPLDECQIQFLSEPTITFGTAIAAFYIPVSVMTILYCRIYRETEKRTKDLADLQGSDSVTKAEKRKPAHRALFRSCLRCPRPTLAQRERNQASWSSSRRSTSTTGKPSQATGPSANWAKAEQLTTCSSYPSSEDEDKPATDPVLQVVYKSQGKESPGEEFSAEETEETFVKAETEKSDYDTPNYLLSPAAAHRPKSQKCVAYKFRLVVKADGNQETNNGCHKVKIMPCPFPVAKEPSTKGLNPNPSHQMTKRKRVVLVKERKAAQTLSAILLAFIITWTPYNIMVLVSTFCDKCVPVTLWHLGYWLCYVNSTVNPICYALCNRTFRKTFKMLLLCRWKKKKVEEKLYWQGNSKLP
# CHRM4 antagonist: blocks acetylcholine activation of human M4 receptor | P08173 | CHO-hM4 cells, ACh EC80, Fluo-8 calcium fluorescence | inhibition, % at 3 µM | actives 0.73% (n = 360,000);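 active = inhibition above its plate's cutoff, the mean inhibition of sample wells plus 3 SD, cut at about 27% in these data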;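 also: 0% = acetylcholine EC80 with DMSO and 100% = DMSO without agonist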
# M5 antag: antagonists of human muscarinic M5 receptor (CHRM5); P08912; actives 0.59% (n = 360,000); CHO-hM5 cells, Fluo-8 calcium fluorescence, ACh EC80; inhibition, % at 3 µM;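 active = inhibition above a per-plate cutoff, the mean of that plate's test compounds plus 3 SD, cut at about 27% in these data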;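 also: 0% = acetylcholine EC80 with DMSO and 100% = DMSO without agonist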
# CHRM5 PAM: potentiates acetylcholine response at human M5 receptor. CHO-K1 hM5, Fluo-8 calcium, ACh EC20 PAM; 0% = ACh EC20, 100% = ACh EC100. actives 0.3% (n = 360,000). P08912. activation, % at 3 µM;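 active = activation above the run cutoff, the mean activation of all test compounds plus 3 SD, cut at about 18% in these data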
#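 Measured by: Fluo-8 calcium fluorescence; material: human M5 receptor in CHO-K1 cells; schedule: Post-acetylcholine fluorescence recording 140 s; benchmarks: low control EC20 acetylcholine (0%), high control EC100 acetylcholine (100%); read-out: Max/basal fluorescence ratio as % of EC20–EC100 ACh window; compound: single dose, 3 µM nominal final test concentration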
# M4 PAM: CHRM4 positive allosteric modulation. P08173. CHO-K1 hM4/Gqi5, Fluo-8 calcium fluorescence, ACh EC20; 0% = ACh EC20, 100% = maximal ACh. activation, % at 3 µM. actives 0.4% (n = 360,000). AID 624126;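 active = activation above its plate's cutoff, the mean activation of sample wells plus 3 SD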
# Starred values were filed as active, the others as inactive.
SMILES,CHRM4 agonist,M5 ag,CHRM4 antagonist,M5 antag,CHRM5 PAM,M4 PAM
S=C1Cc2ccccc2N1,0,0,23,11,4,39*
CC(=O)c1ccc(Nc2nc3ccccc3nc2NS(=O)(=O)c2cccs2)cc1,2,-2,-4,5,-6,-3
CCN(CC)CCN(C(=O)c1ccc([N+](=O)[O-])cc1)c1nc2ccc(OC)cc2s1,1,-4,-14,-3,7,32*
COc1ccc(N2CCN(c3cc(C(=O)NC4CCCCC4)ncn3)CC2)cc1OC,4,-2,-13,1,0,6
COc1ccc(CC(NC(C)=O)C(=O)N2CCN(C(=O)N(C(C)C)C(C)C)CC2)cc1 (stereo unspecified),2,1,29*,-7,12,3
COc1ccc(N2C(=O)Cc3c2nc(N)c(C#N)c3N)cc1,2,5,28*,-2,6,10
NS(=O)(=O)c1ccc(NC(=S)NCCc2ccccc2)cc1,1,-1,0,9,-6,-2
NC(=O)[C@@H]1CCCN1Cc1c(C(=O)N2CCc3ccccc3C2)nc2ccc(Cl)cn12,1,-1,8,21,-5,-6
CSCCC(NC(=O)c1ccccc1Cl)C(=O)N1CCCCC1 (stereo unspecified),1,0,-17,-1,6,10
CN1/C(=C\P(=O)(N(C)C)N(C)C)C(C)(C)c2ccccc21,8,5,20,34*,-9,-2
Cc1ccc(COc2coc(CN3CCN(C(=O)c4ccco4)CC3)cc2=O)cc1,1,0,-8,5,3,13
O=C(Nc1c[nH]c(=O)[nH]c1=O)c1cccc([N+](=O)[O-])c1,1,4,-7,-16,22*,-7
Cc1cc(C)[n+]2[nH]c(N)c(N=Nc3ccccc3)c2n1,2,3,1,-17,22*,10
Cc1ccccc1N(Cc1cc(=O)[nH]c2ccccc12)C(=O)C(C)C,2,-2,-15,-5,-1,-6
O=C1c2ccccc2C(=O)C1(CO)c1ccc(OC(F)F)cc1,1,-1,6,-6,7,0
CC1CCCCC12NC(=O)N(CC(=O)Nc1ccccc1-c1ccccc1)C2=O (stereo unspecified),2,6,2,0,-2,2
O=C(c1cc(COc2ccc3ncccc3c2)on1)N1CCCCCC1,22,10,3,27*,-27,-4
Cc1c(P(=S)(c2ccccc2)c2ccccc2)[n+]2ccccc2n1C/C=C/c1ccccc1,1,-4,29*,22,-18,-11
COC(=O)C1=C(C)OC(N)=C(C#N)C1c1cc2cc(C)ccc2nc1Cl (stereo unspecified),22,26*,8,23,-19,-9
CC1CCN(C(=O)Cn2nnc(-c3ccc([N+](=O)[O-])cc3)n2)CC1,2,0,3,4,-5,1
COc1ccc(CCCN2CCC(CN3CCNC(=O)C3=O)CC2)cc1OC,0,1,-1,4,0,5
NC(=O)C(CCCCN1CCCCC1)(c1ccccc1)c1ccccc1,0,-13,37*,15,-21,-9
CN1CCC(C2(O)c3ccccc3CCc3ccccc32)CC1,1,-6,52*,37*,-18,-37
COc1ccc2nc(SCC(=O)N(C)C3CCCCC3)[nH]c2c1,2,0,1,6,5,18
CCn1nccc1NC(=O)c1csc([C@@H]2O[C@H](CO)[C@H](O)[C@H](O)[C@H]2O)n1,1,0,-4,17,1,6
O=C(Nc1ccc([N+](=O)[O-])cc1)Nc1nc(-c2ccc(Cl)s2)cs1,12,7,26,31*,-15,-10
COc1ccc(CN(C)C(=O)c2cc(-c3ccc(OC)c(OC)c3)nc3ccccc23)c(OC)c1,13,-5,27*,20,-8,-11
